Source: ChEMBL document CHEMBL4819012, “Discovery of novel 2-aryl-3-sulfonamido-pyridines (HoAns) as microtubule polymerization inhibitors with potent antitumor activities” (Eur J Med Chem, 2021)
The source made the active and inactive calls. No cut-off for these calls is given here.

What was measured:
MCF7 = experiment: Antiproliferative activity against human MCF7 cells assessed as cell viability at 10 uM measured after 72 hrs by MTS method; format: functional; conditions: read-out: Activity
In short: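 Single-concentration screen at 10 µM for 72 h. Log-phase cells plated at 5×10^3–6×10^3 per well for 24 h before dosing, five replicate wells. Viability measured by MTS: 10% MTS in fresh medium, 30 min or more at 37 °C in dark, absorbance 490 nm.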

RKO = experiment: Antiproliferative activity against human RKO cells assessed as cell viability measured after 72 hrs by MTS method; format: functional, cell-based
In short: (§1)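 Log-phase cells plated at 5×10^3–6×10^3 per well for 24 h, then given graded compound concentrations in fresh medium for 72 h, five replicate wells. Medium replaced with medium containing 10% MTS, 30 min or more at 37 °C in dark; OD 490 nm read. IC50 by nonlinear regression; mean ± SD of at least three experiments.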

[1] = Antiproliferative activity against human HCCLM3 cells assessed as cell viability measured after 72 hrs by MTS method; format: functional, cell-based; conditions: HCCLM3, 72 h; in short: as §1
PANC-1 = experiment: Antiproliferative activity against human PANC-1 cells assessed as cell viability measured after 72 hrs by MTS method; format: functional, cell-based; conditions: PANC-1, 72 h; in short: as §1
PLC-PRF-5 = experiment: Antiproliferative activity against human PLC-PRF-5 cells assessed as cell viability measured after 72 hrs by MTS method; format: functional, cell-based; conditions: PLC-PRF-5, 72 h; in short: as §1
SW-620 = experiment: Antiproliferative activity against human SW-620 cells assessed as cell viability measured after 72 hrs by MTS method; format: functional, cell-based; conditions: SW-620, 72 h; in short: as §1
NCI-H460 = experiment: Antiproliferative activity against human NCI-H460 cells assessed as cell viability measured after 72 hrs by MTS method; format: functional, cell-based; conditions: NCI-H460, 72 h; in short: as §1
SW480 = experiment: Antiproliferative activity against human SW480 cells assessed as cell viability measured after 72 hrs by MTS method; format: functional, cell-based; conditions: SW480, 72 h; in short: as §1
SK-BR-3 = experiment: Antiproliferative activity against human SK-BR-3 cells assessed as cell viability measured after 72 hrs by MTS method; format: functional, cell-based; conditions: SK-BR-3, 72 h; in short: as §1
A549 = experiment: Antiproliferative activity against human A549 cells assessed as cell viability measured after 72 hrs by MTS method; format: functional, cell-based; conditions: A549, 72 h; in short: as §1
BT-474 = experiment: Antiproliferative activity against human BT-474 cells assessed as cell viability measured after 72 hrs by MTS method; format: functional, cell-based; conditions: BT-474, 72 h; in short: as §1
Tubulin (Homo sapiens) [2] = target: T1, Tubulin (Homo sapiens) (UniProt P68371+Q9H4B7+P0DPH7+P68366+Q13509+Q71U36+P04350+Q3ZCM7+P07437+P68363+Q9BQE3+Q6PEY2+Q13885+Q9BVA1+Q9BUF5); experiment: Inhibition of tubulin polymerization in human RKO cells assessed as morphology changed to fusiform at 1 uM measured 24 hrs by DAPI staining based immunoflourescence assay; format: cell-based; conditions: in the assay text read “changed to round from fusiform” for “changed to fusiform”
In short: (§2)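 RKO cells on coverslips (2.5×10^5 per well) incubated overnight, then treated for 24 h at 0.5 or 1 μM, DMSO, or 1 μM comparators. Fixed in cold methanol 10 min, permeabilized with 0.25% Triton X-100, blocked in 1% BSA at 4 °C overnight. Stained with anti-β-tubulin (1:100, 2 h RT) and Alexa Fluor 594 secondary (1:500, 1 h), nuclei with DAPI; imaged by fluorescence microscopy.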

Tubulin (Homo sapiens) [3] = target: T1, Tubulin (Homo sapiens); experiment: Inhibition of tubulin polymerization in human RKO cells assessed as fragmentation of microtubule at 1 uM measured 24 hrs by DAPI staining based immunoflourescence assay; format: cell-based; in short: as §2
Sus scrofa = species on record: Sus scrofa; experiment: Inhibition of pig tubulin polymerization at 10 uM measured every minute for 60 mins by microplate reader method
In short: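 Kit assay with porcine tubulin (>97% pure) at 4 mg/mL in PIPES 80 mM, MgCl2 2 mM, EGTA 0.5 mM, pH 6.9, with GTP. Compound at 10 μM final (from 100 μM working solution) preincubated 5 min at 37 °C in a prewarmed plate before cold tubulin mix is added. A340 read every minute for 60 min at 37 °C.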

For `COc1ccc(S(=O)(=O)Nc2cccnc2-c2cccc(OC)c2)cc1`, the viability at 10 µM (MCF7) was > 70%.

For `N#Cc1ccc(-c2ncccc2NS(=O)(=O)c2ccc(Cl)cc2)cc1F`, the viability at 10 µM (MCF7) was > 70%, the IC50 (RKO) was > 10 µM and the IC50 [1] was > 10 µM. The IC50 (PANC-1) was > 10 µM.

In the case of `COc1ccc(S(=O)(=O)N(c2cccnc2-c2ccc(OC)cc2OC)S(=O)(=O)c2ccc(OC)cc2)cc1`, the viability at 10 µM (MCF7) is reported as > 70%.

With `COc1ccc(S(=O)(=O)Nc2cccnc2-c2cccc(OC)c2OC)cc1` the viability at 10 µM (MCF7) was > 70%.

In the case of `COc1ccc(S(=O)(=O)N(c2cccnc2-c2ccc3c(c2)OCO3)S(=O)(=O)c2ccc(OC)cc2)cc1`, the viability at 10 µM (MCF7) is reported as > 70%.

With `COc1ccc(S(=O)(=O)N(c2cccnc2-c2cc(OC)ccc2OC)S(=O)(=O)c2ccc(OC)cc2)cc1` the viability at 10 µM (MCF7) was > 70%.

In the case of `COc1ccc(S(=O)(=O)Nc2cccnc2-c2ccc3c(c2)OCO3)cc1`, the viability at 10 µM (MCF7) is reported as > 70%.

In the case of `COc1ccc(S(=O)(=O)Nc2cccnc2-c2ccccc2)cc1`, the IC50 (PLC-PRF-5) is reported as > 10 µM, the IC50 (SW-620) is reported as 7.89 µM and the IC50 (NCI-H460) is reported as > 10 µM. The IC50 (SW480) was > 10 µM, the IC50 (RKO) was 4.32 µM and the IC50 (SK-BR-3) was > 10 µM. The IC50 (A549) was > 10 µM, the IC50 [1] was > 10 µM and the IC50 (BT-474) was > 10 µM. The IC50 (PANC-1) was > 10 µM.

For `COc1ccc(S(=O)(=O)Nc2cccnc2-c2ccnnc2)cc1`, the viability at 10 µM (MCF7) was > 70%.

For `COc1ccc(S(=O)(=O)Nc2cccnc2-c2cccnc2)cc1`, the viability at 10 µM (MCF7) was > 70%.

For `COc1ccc(-c2ncccc2NS(=O)(=O)c2ccc(OC)cc2)cc1`, the viability at 10 µM (MCF7) was > 70%.

For `COc1ccc(S(=O)(=O)Nc2cccnc2-c2cccc([N+](=O)[O-])c2)cc1`, the viability at 10 µM (MCF7) was > 70%.

In the case of `COc1ccc(S(=O)(=O)Nc2cccnc2-c2ccc(C(F)(F)F)cc2)cc1`, the IC50 (PLC-PRF-5) is reported as > 10 µM, the IC50 (SW-620) is reported as 6.82 µM and the IC50 (NCI-H460) is reported as > 10 µM. The IC50 (SW480) was 9.21 µM, the IC50 (RKO) was 4.05 µM and the IC50 (SK-BR-3) was > 10 µM. For the same compound, the IC50 (A549) was > 10 µM, the IC50 [1] was > 10 µM and the IC50 (BT-474) was > 10 µM. For the same compound, the IC50 (PANC-1) was > 10 µM.

For `C=CCc1ccc(O)c(-c2ccc(O)c(CC=C)c2)c1` [HONOKIOL], the viability at 10 µM (MCF7) was > 70%.

In the case of `COc1ccc(S(=O)(=O)Nc2cccnc2-c2cccc(N)c2)cc1`, the viability at 10 µM (MCF7) is reported as > 70%.

`N#Cc1ccc(-c2ncccc2NS(=O)(=O)c2ccc3ccccc3c2)cc1F` showed an IC50 (RKO) of 2.92 µM, an IC50 [1] of 8.87 µM and an IC50 (PANC-1) of 10 µM.

In the case of `COc1ccc(S(=O)(=O)Nc2cccnc2-c2cccc(O)c2)cc1`, the viability at 10 µM (MCF7) is reported as > 70%.

For `N#Cc1ccc(-c2ncccc2NS(=O)(=O)c2ccc(C(F)(F)F)cc2)cc1F`, the IC50 (RKO) was > 10 µM, the IC50 [1] was > 10 µM and the IC50 (PANC-1) was > 10 µM.

In the case of `CC(=O)O[C@H]1C(=O)[C@@]2(C)[C@H]([C@H](OC(=O)c3ccccc3)[C@]3(O)C[C@H](OC(=O)[C@H](O)[C@@H](NC(=O)c4ccccc4)c4ccccc4)C(C)=C1C3(C)C)[C@]1(OC(C)=O)CO[C@@H]1C[C@@H]2O`, the inhibition (Tubulin (Homo sapiens) [2]) is reported as “inactive”, the inhibition (Tubulin (Homo sapiens) [3]) is reported as “inactive” and the inhibition (Sus scrofa) is reported as “inactive”.

In the case of `COc1ccc(S(=O)(=O)Nc2cccnc2-c2ccc(O)cc2)cc1`, the viability at 10 µM (MCF7) is reported as > 70%.

For `COc1ccc(S(=O)(=O)Nc2cccnc2-c2ccc([N+](=O)[O-])cc2)cc1`, the IC50 (PLC-PRF-5) was 5.3 µM, the IC50 (SW-620) was 3.62 µM and the IC50 (NCI-H460) was > 10 µM. For the same compound, the IC50 (SW480) was 3.85 µM, the IC50 (RKO) was 1.4 µM and the IC50 (SK-BR-3) was 6.31 µM. For the same compound, the IC50 (A549) was > 10 µM, the IC50 [1] was 7.6 µM and the IC50 (BT-474) was > 10 µM. The IC50 (PANC-1) was 7.19 µM.

For `N#Cc1ccc(-c2ncccc2NS(=O)(=O)c2ccc(OC(F)(F)F)cc2)cc1F`, the IC50 (RKO) was > 10 µM, the IC50 [1] was > 10 µM and the IC50 (PANC-1) was > 10 µM.

With `COc1ccc(S(=O)(=O)Nc2cccnc2-c2cc(OC)ccc2OC)cc1` the viability at 10 µM (MCF7) was > 70%.

With `Cc1ccc(S(=O)(=O)Nc2cccnc2-c2ccc(C#N)c(F)c2)cc1` the viability at 10 µM (MCF7) was > 70%, the IC50 (RKO) was 9.21 µM and the IC50 [1] was > 10 µM. The IC50 (PANC-1) was > 10 µM.

In the case of `N#Cc1ccc(-c2ncccc2NS(=O)(=O)c2ccccc2)cc1F`, the IC50 (RKO) is reported as > 10 µM, the IC50 [1] is reported as > 10 µM and the IC50 (PANC-1) is reported as > 10 µM.

For `COc1ccc(S(=O)(=O)Nc2cccnc2-c2c(OC)cccc2OC)cc1`, the viability at 10 µM (MCF7) was > 70%.

For `COc1ccc(S(=O)(=O)Nc2cccnc2-c2ccncc2)cc1`, the viability at 10 µM (MCF7) was > 70%.

With `N#Cc1ccc(-c2ncccc2NS(=O)(=O)c2ccc(Br)cc2)cc1F` the viability at 10 µM (MCF7) was > 70%, the IC50 (RKO) was > 10 µM and the IC50 [1] was > 10 µM. The IC50 (PANC-1) was > 10 µM.

In the case of `COc1ccc(S(=O)(=O)Nc2cccnc2-c2ccc(OC)cc2OC)cc1`, the viability at 10 µM (MCF7) is reported as > 70%.

With `COc1ccc(S(=O)(=O)Nc2cccnc2-c2cc(OC)c(OC)c(OC)c2)cc1` the viability at 10 µM (MCF7) was > 70%.

For `COc1ccc(S(=O)(=O)Nc2cccnc2-c2cccc3c2oc2ccccc23)cc1`, the viability at 10 µM (MCF7) was > 70%.

For `COc1ccc(S(=O)(=O)Nc2cccnc2-c2ccc(C#N)c(F)c2)cc1OC`, the IC50 (RKO) was > 10 µM, the IC50 [1] was > 10 µM and the IC50 (PANC-1) was > 10 µM.

For `COc1ccc(S(=O)(=O)Nc2cccnc2-c2ccc(N)cc2)cc1`, the viability at 10 µM (MCF7) was > 70%.

With `COc1ccc(S(=O)(=O)Nc2cccnc2-c2ccc(OC)c(OC)c2)cc1` the viability at 10 µM (MCF7) was > 70%.

For `COc1ccc(S(=O)(=O)Nc2cccnc2-c2cc(OC)cc(OC)c2)cc1`, the viability at 10 µM (MCF7) was > 70%.

For `COc1ccc(S(=O)(=O)Nc2cccnc2-c2cccc(C#N)c2)cc1`, the viability at 10 µM (MCF7) was > 70%.

In the case of `COc1ccc(S(=O)(=O)Nc2cccnc2-c2ccc(OCc3ccccc3)cc2)cc1`, the viability at 10 µM (MCF7) is reported as > 70%.

For `COc1ccc(S(=O)(=O)N(c2cccnc2-c2cccc(OC)c2OC)S(=O)(=O)c2ccc(OC)cc2)cc1`, the viability at 10 µM (MCF7) was > 70%.

For `COc1ccc(S(=O)(=O)Nc2cccnc2-c2ccccc2O)cc1`, the viability at 10 µM (MCF7) was > 70%.

With `COc1ccc(S(=O)(=O)Nc2cccnc2-c2ccc(C#N)cc2)cc1` the IC50 (PLC-PRF-5) was 0.816 µM, the IC50 (SW-620) was 0.607 µM and the IC50 (NCI-H460) was 1.5 µM. It also gave an IC50 (SW480) of 0.204 µM, an IC50 (RKO) of 0.259 µM and an IC50 (SK-BR-3) of 0.746 µM. For the same compound, the IC50 (A549) was 2.46 µM, the IC50 [1] was 0.747 µM and the IC50 (BT-474) was 1.34 µM. It also gave an IC50 (PANC-1) of 1.09 µM.

In the case of `COc1ccc(S(=O)(=O)Nc2cccnc2-c2ccccc2OC)cc1`, the viability at 10 µM (MCF7) is reported as > 70%.
